Assay results from ChEMBL document CHEMBL4706642, “Discovery of a Potent Dual Inhibitor of Acetylcholinesterase and Butyrylcholinesterase with Antioxidant Activity that Alleviates Alzheimer-like Pathology in Old APP/PS1 Mice” (J Med Chem, 2021).
Activity calls are given as the source filed them.

Tests used:
Mus musculus [1] = assay: Antialzheimer activity in 6 months young APP/PS1 double mutant-transgenic mouse model assessed as amyloid beta42 levels in hippocampus at 2 mg/kg, ip administered thrice a week for 4 weeks by ELISA; assay type: functional, organism-based
Procedure, shortened: (§1)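 Male APP/PS1 mice received 2 mg/kg i.p. in saline (or vehicle), three times weekly for 4 weeks. After the behavioral tests, hippocampus was collected and Aβ40 and Aβ42 were measured with a specific ELISA kit. Mean ± SEM, n = 7 mice per group; one-way ANOVA with Bonferroni post hoc.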

Mus musculus [2] = assay: Memory enhancement effect in 6 months young APP/PS1 double mutant-transgenic mouse model at 2 mg/kg, ip administered thrice a week for 4 weeks by memory flexibility text; assay type: functional, organism-based
Procedure, shortened: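 Memory flexibility test in male APP/PS1 mice treated i.p. with 2 mg/kg in saline (or vehicle), three times weekly for 4 weeks. The number of trials to reach criterion was counted on each testing day over 4 days. Mean ± SEM, n = 7 per group; one-way ANOVA with Bonferroni post hoc.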

Mus musculus [3] = assay: Antialzheimer activity in 11 months old APP/PS1 double mutant-transgenic mouse model assessed as ratio of amyloid beta42 to amyloid beta40 levels in hippocampus at 2 mg/kg, ip administered thrice a week for 4 weeks by ELISA (reference value: 7.99 +/- 0.60); assay type: functional
Mus musculus [4] = assay: (§2) Antialzheimer activity in 6 months young APP/PS1 double mutant-transgenic mouse model assessed as theta burst induced-long term potentiation in CA3 region of hippocampus at 2 mg/kg, ip administered thrice a week for 4 weeks by fluorescence microscopy based electrophysiology method (reference value: 134.1 +/- 13.1 %); assay type: functional
Mus musculus [5] = assay: Antiinflammatory activity in 11 months old APP/PS1 double mutant-transgenic mouse model assessed as reduction in GFAP level in hippocampus at 2 mg/kg, ip administered thrice a week for 4 weeks by Hoechst staining based immunofluorescence analysis; assay type: functional, organism-based
Procedure, shortened: (§3)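 Hippocampal GFAP immunofluorescence with Hoechst nuclear counterstain in male APP/PS1 mice after 2 mg/kg i.p. in saline (or vehicle), three times per week for 4 weeks. Mean ± SEM, n = 4 mice per group; one-way ANOVA with Bonferroni post hoc.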

Mus musculus [6] = assay: Cognitive enhancing effect in 6 months young APP/PS1 double mutant-transgenic mouse model assessed as effect on number of times animal crossing central area in transparent cage at 2 mg/kg, ip administered thrice a week for 4 weeks by LOF test; assay type: functional, organism-based
Procedure, shortened: (§4)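 Open-field locomotor test in male APP/PS1 mice after 2 mg/kg i.p. in saline (or vehicle), three times per week for 4 weeks. Read-outs were time spent moving and number of crossings of the central area of a transparent cage. Mean ± SEM, n = 7 per group; one-way ANOVA with Bonferroni post hoc.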

Mus musculus [7] = assay: Cognitive enhancing effect in 11 months old APP/PS1 double mutant-transgenic mouse model assessed as effect on number of times animal crossing central area in transparent cage at 2 mg/kg, ip administered thrice a week for 4 weeks by LOF test; assay type: functional, organism-based; procedure, shortened: as §4
Mus musculus [8] = assay: Antialzheimer activity in 11 months old APP/PS1 double mutant-transgenic mouse model assessed as amyloid beta40 levels in hippocampus at 2 mg/kg, ip administered thrice a week for 4 weeks by ELISA (reference value: 8.65 +/- 0.44 pg/ml); assay type: functional; procedure, shortened: as §1
[9] = Drug distribution in wild type C57BL6 mouse kidney at 2 mg/kg, ip thrice a week for 2 weeks observed after 4 hrs post last dose by HPLC/MS/MS analysis; assay type: ADME, organism-based; conditions: in vivo, 336 h
Mus musculus [10] = assay: Cognitive enhancing effect in 6 months young APP/PS1 double mutant-transgenic mouse model assessed as increase in preference index for object at 2 mg/kg, ip administered thrice a week for 4 weeks by novel object localization test; assay type: functional, organism-based
Procedure, shortened: (§5)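 Male APP/PS1 mice received 2 mg/kg i.p. in saline (or vehicle), three times per week for 4 weeks. Preference index = time exploring the relocated or novel object divided by total time exploring both objects. Mean ± SEM, n = 7 per group; one-way ANOVA with Bonferroni post hoc.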

Mus musculus [11] = assay: Antiinflammatory activity in 6 months young APP/PS1 double mutant-transgenic mouse model assessed as reduction in GFAP level in hippocampus at 2 mg/kg, ip administered thrice a week for 4 weeks by Hoechst staining based immunofluorescence analysis; assay type: functional, organism-based; procedure, shortened: as §3
Mus musculus [12] = assay: Cognitive enhancing effect in 11 months old APP/PS1 double mutant-transgenic mouse model assessed as effect on time spent on moving along the field at 2 mg/kg, ip administered thrice a week for 4 weeks by LOF test; assay type: functional, organism-based; procedure, shortened: as §4
Mus musculus [13] = assay: Cognitive enhancing effect in 6 months young APP/PS1 double mutant-transgenic mouse model assessed as increase in preference index for object at 2 mg/kg, ip administered thrice a week for 4 weeks by novel object recognition test; assay type: functional, organism-based; procedure, shortened: as §5
[14] = target: Beta-secretase 1 (Homo sapiens) (UniProt P56817); assay: Inhibition of recombinant human BACE-1 at 1 uM using methoxycoumarin-Ser-Glu-Val-Asn-Leu-Asp-Ala-Glu-Phe-Lys-dinitrophenyl as substrate preincubated for 1 hr followed by substrate addition and measured after 15 mins by fluorescence based assay relative to control; conditions: time 75.0 min
Mus musculus [15] = assay: as §2, with “time interval between two EPSPs” for “theta burst induced-long term potentiation”, “weeks at 10 ms stimulus interval” for “weeks”, “3.18” for “134.1”, “0.8 ms)” for “13.1 %)”; assay type: functional
Procedure, shortened: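 Paired-pulse facilitation in hippocampal slices from male APP/PS1 mice dosed i.p. with 2 mg/kg in saline (or vehicle), three times per week for 4 weeks. Two EPSPs were evoked at intervals of 10–200 ms, and the index is the R2/R1 fEPSP slope ratio. Mean ± SEM of 9 slices from 3 mice per group; two-way ANOVA with Bonferroni post hoc.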

Mus musculus [16] = assay: Cognitive enhancing effect in 11 months old APP/PS1 double mutant-transgenic mouse model assessed as increase in preference index for object at 2 mg/kg, ip administered thrice a week for 4 weeks by novel object localization test; assay type: functional, organism-based; procedure, shortened: as §5
[17] = Drug distribution in wild type C57BL6 mouse brain at 2 mg/kg, ip thrice a week for 2 weeks observed after 4 hrs post last dose by HPLC/MS/MS analysis; assay type: ADME, organism-based; conditions: in vivo, 336 h
Acetylcholinesterase [18] = target: Acetylcholinesterase (Homo sapiens, UniProt P22303); assay: Mixed-type inhibition of recombinant human AChE using varying concentration of acetylthiocholine iodide as substrate at 0.17 to 1.36 nM by Lineweaver-burk plot analysis
Procedure, shortened: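 Kinetics on human recombinant AChE with acetylthiocholine at 0.113–0.566 mM and inhibitor at 0.17–1.36 nM. Lineweaver–Burk plots were fitted by weighted least squares. Ki was taken as the negative x-intercept of a replot of slopes vs [I]. K'i came from a plot of apparent 1/vmax vs [I]. Two independent experiments, each in triplicate.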

Acetylcholinesterase [19] = target: Acetylcholinesterase (Electrophorus electricus, UniProt O42275); assay: Displacement of propidium iodide from PAS-region of electric eel AChE assessed as dissociation constant by spectrofluorimetric analysis
Procedure, shortened: (§6)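 Back-titration fluorescence assay using electric eel AChE (type VI-S). Inhibitor was added in successive aliquots from a MeOH stock. Emission was read at 602 nm with excitation at 535 nm, after subtracting blanks. […] Three independent experiments.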

[20] = target: Acetylcholinesterase (Electrophorus electricus) (UniProt O42275); assay: Displacement of propidium iodide from PAS-region of electric eel AChE assessed as decrease in fluorescence intensity at 4 to 64 uM by spectrofluorimetric analysis relative to control; set-up: scale not given: the % may be the effect or the level left; conditions: dose 4-64 µM; procedure, shortened: as §6
Acetylcholinesterase (Electrophorus electricus), sequence (O42275 24-633 limits assumed): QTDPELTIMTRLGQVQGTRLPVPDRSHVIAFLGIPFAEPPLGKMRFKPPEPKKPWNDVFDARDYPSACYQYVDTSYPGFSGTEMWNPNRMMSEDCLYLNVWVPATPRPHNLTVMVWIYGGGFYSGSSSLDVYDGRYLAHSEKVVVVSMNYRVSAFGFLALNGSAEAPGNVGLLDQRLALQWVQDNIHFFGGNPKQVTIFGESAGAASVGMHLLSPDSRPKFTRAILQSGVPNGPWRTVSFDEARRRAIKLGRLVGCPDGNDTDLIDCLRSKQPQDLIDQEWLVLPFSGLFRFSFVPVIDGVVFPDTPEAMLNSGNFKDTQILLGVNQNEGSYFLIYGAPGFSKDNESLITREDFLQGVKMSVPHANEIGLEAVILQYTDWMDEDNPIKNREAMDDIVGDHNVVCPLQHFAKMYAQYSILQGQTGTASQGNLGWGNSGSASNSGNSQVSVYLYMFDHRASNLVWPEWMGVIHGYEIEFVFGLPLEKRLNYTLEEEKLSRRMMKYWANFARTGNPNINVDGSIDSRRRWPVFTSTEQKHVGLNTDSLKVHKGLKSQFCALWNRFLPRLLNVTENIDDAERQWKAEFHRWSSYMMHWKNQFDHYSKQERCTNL

Acetylcholinesterase (Homo sapiens, UniProt P22303), sequence (P22303 whole entry): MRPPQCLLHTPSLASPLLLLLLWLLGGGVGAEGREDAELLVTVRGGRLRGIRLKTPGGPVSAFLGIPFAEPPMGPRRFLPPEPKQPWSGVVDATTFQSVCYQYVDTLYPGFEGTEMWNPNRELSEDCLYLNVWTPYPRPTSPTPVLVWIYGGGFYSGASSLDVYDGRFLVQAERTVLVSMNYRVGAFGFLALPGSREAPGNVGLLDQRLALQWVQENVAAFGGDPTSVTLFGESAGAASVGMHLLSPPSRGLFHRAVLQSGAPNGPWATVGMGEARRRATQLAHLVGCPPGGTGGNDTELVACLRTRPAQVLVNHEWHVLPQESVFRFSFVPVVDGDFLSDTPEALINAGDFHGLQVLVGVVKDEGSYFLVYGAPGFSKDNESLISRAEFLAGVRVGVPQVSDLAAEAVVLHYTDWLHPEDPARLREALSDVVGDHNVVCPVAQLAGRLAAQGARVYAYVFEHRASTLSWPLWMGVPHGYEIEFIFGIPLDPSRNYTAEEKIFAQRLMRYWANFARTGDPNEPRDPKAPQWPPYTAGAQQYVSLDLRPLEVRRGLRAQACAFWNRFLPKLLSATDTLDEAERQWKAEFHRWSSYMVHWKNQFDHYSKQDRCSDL
Beta-secretase 1 (Homo sapiens), sequence (P56817 whole entry): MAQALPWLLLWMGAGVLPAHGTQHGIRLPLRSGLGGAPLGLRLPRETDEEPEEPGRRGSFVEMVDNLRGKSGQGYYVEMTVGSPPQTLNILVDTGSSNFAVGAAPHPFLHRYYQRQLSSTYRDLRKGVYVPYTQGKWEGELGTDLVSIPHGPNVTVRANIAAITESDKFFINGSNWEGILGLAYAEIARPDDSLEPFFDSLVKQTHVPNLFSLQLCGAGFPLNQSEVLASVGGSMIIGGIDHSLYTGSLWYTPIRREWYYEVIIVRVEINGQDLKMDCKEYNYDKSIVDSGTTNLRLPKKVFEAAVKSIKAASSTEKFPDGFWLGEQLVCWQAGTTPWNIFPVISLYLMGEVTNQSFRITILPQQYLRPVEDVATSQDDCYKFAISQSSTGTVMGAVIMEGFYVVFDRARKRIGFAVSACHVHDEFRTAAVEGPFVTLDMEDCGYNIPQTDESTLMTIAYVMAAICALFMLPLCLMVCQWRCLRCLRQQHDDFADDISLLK
Acetylcholinesterase (Electrophorus electricus, UniProt O42275), sequence (O42275 whole entry): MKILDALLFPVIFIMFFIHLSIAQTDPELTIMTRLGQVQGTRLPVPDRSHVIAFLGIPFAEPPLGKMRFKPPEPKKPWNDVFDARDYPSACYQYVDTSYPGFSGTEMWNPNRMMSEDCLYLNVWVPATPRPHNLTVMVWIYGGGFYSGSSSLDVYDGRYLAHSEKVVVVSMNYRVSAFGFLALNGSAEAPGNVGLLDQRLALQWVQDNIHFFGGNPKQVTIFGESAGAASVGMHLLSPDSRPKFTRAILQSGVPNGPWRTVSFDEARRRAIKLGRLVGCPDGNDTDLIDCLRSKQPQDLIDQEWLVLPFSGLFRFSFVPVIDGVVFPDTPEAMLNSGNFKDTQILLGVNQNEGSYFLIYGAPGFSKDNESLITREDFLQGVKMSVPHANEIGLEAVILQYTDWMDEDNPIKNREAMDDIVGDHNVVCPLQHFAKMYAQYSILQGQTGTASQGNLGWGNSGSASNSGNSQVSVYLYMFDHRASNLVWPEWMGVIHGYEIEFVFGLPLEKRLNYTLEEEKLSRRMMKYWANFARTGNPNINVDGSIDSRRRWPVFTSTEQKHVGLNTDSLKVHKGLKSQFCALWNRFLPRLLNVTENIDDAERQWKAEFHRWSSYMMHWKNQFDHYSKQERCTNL

Row | Structure (SMILES) | Activity (Mus musculus [1]) | Activity (Mus musculus [2]) | Activity (Mus musculus [4]) | Activity (Mus musculus [5]) | Activity (Mus musculus [6]) | Activity (Mus musculus [7]) | Drug uptake [9] | Activity (Mus musculus [10]) | Activity (Mus musculus [11]) | Activity (Mus musculus [12]) | Activity (Mus musculus [13]) | inhibition [14] | Time (Mus musculus [15]) | Drug uptake [17] | further results
1 | COc1cc(CNC(=O)Cc2cn(CCCCC3=CC4Cc5nc6cc(Cl)ccc6c(N)c5C(C3)C4)nn2)ccc1O (stereo not given) | inactive | inactive | 397.3% | Active | inactive | inactive | Active | inactive | inactive | inactive | inactive | inactive | 1.93 ms | Active | Ratio (Mus musculus [3]): 3.42; Activity (Mus musculus [8]): 18.4 pg/mL; Activity (Mus musculus [16]): Active
2 | COc1cc(CNC(=O)CCCCCCNc2c3c(nc4cc(Cl)ccc24)CC2C=C(C)CC3C2)ccc1O (stereo not given) | inactive | inactive | 275.6% | Active | inactive | inactive | Active | inactive | Active | inactive | inactive | 7.4% | 3.44 ms | Active | Kd (Acetylcholinesterase [18]): 0.94 nM; inhibition (Acetylcholinesterase [18]; dose 0.17-1.36 nM): Active; Kd (Acetylcholinesterase [19]): 3.59 nM; Activity [20]: 23%
